Data published in ChEMBL document CHEMBL4376860, “Discovery of Novel Dual Poly(ADP-ribose)polymerase and Phosphoinositide 3-Kinase Inhibitors as a Promising Strategy for Cancer Therapy” (J Med Chem, 2020).
Active and inactive are the calls of the source. No cut-off for these calls is given here.

Key:
HCT-116 [1] = test: Antiproliferative activity against human HCT116 cells measured after 7 days by Celltiter-glo assay; type: functional, cell-based; conditions: HCT-116, 168 h
In short: (§1)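 Cells maintained in RPMI1640 with 10% FBS at 37 °C, 5% CO2. Seeded the day before dosing, grown 12 h, then exposed to graded compound concentrations for 7 days. CellTiter-Glo reagent added, 10 min at room temperature, luminescence read. Inhibition % = (1-(RLU compound - RLU blank)/(RLU DMSO - RLU blank))×100. IC50 from nonlinear regression, normalized dose-response fit.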

HCC1937 [2] = test: Antiproliferative activity against human HCC1937 cells measured after 7 days by Celltiter-glo assay; type: functional, cell-based; conditions: HCC1937, 168 h; in short: as §1
MDA-MB-231 = test: Antiproliferative activity against human MDA-MB-231 cells measured after 7 days by Celltiter-glo assay; type: functional, cell-based; conditions: MDA-MB-231, 168 h; in short: as §1
MDA-MB-468 [3] = test: Antiproliferative activity against human MDA-MB-468 cells measured after 7 days by Celltiter-glo assay; type: functional, cell-based; conditions: MDA-MB-468, 168 h; in short: as §1
BXPC-3 = test: Antiproliferative activity against human BxPC3 cells measured after 7 days by Celltiter-glo assay; type: functional, cell-based; conditions: BXPC-3, 168 h; in short: as §1
A2780 [4] = test: Antiproliferative activity against human A2780 cells measured after 7 days by Celltiter-glo assay; type: functional, cell-based; conditions: A2780, 168 h; in short: as §1
Jurkat = test: Antiproliferative activity against human Jurkat cells measured after 7 days by Celltiter-glo assay; type: functional, cell-based; conditions: 168 h; in short: as §1
DU-145 = test: Antiproliferative activity against human DU145 cells measured after 7 days by Celltiter-glo assay; type: functional, cell-based; conditions: DU-145, 168 h; in short: as §1
A549 = test: Antiproliferative activity against human A549 cells measured after 7 days by Celltiter-glo assay; type: functional, cell-based; conditions: A549, 168 h; in short: as §1
CAKI-1 = test: Antiproliferative activity against human CAKI-1 cells measured after 7 days by Celltiter-glo assay; type: functional, cell-based; conditions: CAKI-1, 168 h; in short: as §1
Ramos [5] = test: Antiproliferative activity against human Ramos cells measured after 7 days by Celltiter-glo assay; type: functional, cell-based; conditions: 168 h; in short: as §1
SW-620 = test: Antiproliferative activity against human SW620 cells measured after 7 days by Celltiter-glo assay; type: functional, cell-based; conditions: SW-620, 168 h; in short: as §1
MDA-MB-468 [6] = test: Inhibition of PI3K in human MDA-MB-468 cells assessed as reduction in BRCA1 mRNA level at 1 uM by Trizol reagent-based RT-PCR analysis; type: cell-based
In short: (§2)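 Total RNA from treated MDA-MB-468 cells extracted with TRIzol. BRCA1 or BRCA2 mRNA quantified by real-time PCR with GAPDH as internal control. Results given as fold change relative to the internal control. Mean ± SD of three independent experiments.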

MDA-MB-468 [7] = test: Inhibition of PI3K in human MDA-MB-468 cells assessed as reduction in BRCA2 mRNA level at 1 uM by Trizol reagent-based RT-PCR analysis; type: cell-based; in short: as §2
MDA-MB-468 [8] = test: Inhibition of PI3K in human MDA-MB-468 cells assessed as reduction in RAD51 foci formation at 1 uM measured after 72 hrs by DAPI staining based immunofluorescence microscopic analysis; type: cell-based
In short: (§3)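 RAD51 foci in MDA-MB-468 cells on coverslips after 72 h drug exposure. Cells fixed (3% formaldehyde), permeabilized (0.1% Triton X-100), blocked in 10% FBS/PBS, incubated overnight at 4 °C with rabbit anti-RAD51 polyclonal, then secondary antibody plus DAPI. Foci and percent positive cells (>5 foci per cell) counted from about 200 cells. Mean ± SD of three independent experiments.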

MDA-MB-468 [9] = test: Inhibition of PI3K in human MDA-MB-468 cells assessed as reduction in RAD51 foci formation at 1 uM measured after 72 hrs in presence of PARP inhibitor olaparib by DAPI staining based immunofluorescence microscopic analysis; type: cell-based; in short: as §3
MDA-MB-468 [10] = test: Induction of DNA damage in human MDA-MB-468 cells at 1 uM measured after 72 hrs by comet assay; type: functional, cell-based
In short: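 MDA-MB-468 cells treated for 72 h, harvested and run in a neutral comet assay. Ethidium bromide staining after electrophoresis. About 200 cell images per group analysed with CASP. DNA damage scored as tail intensity (percentage DNA in tail) and olive tail moment. Mean ± SD of three independent experiments.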

MDA-MB-468 [11] = test: Induction of apoptosis in human MDA-MB-468 cells assessed as viable cells at 1 uM measured after 72 hrs by Annexin V-FITC/propidium iodide staining based flow cytometry (reference value: 95.2%); type: functional; conditions: MDA-MB-468, 72 h, read-out: Activity
MDA-MB-468 [12] = test: Induction of apoptosis in human MDA-MB-468 cells assessed as early apoptotic cells at 1 uM measured after 72 hrs by Annexin V-FITC/propidium iodide staining based flow cytometry (reference value: 3.88%); type: functional
MDA-MB-468 [13] = test: Induction of apoptosis in human MDA-MB-468 cells assessed as late apoptotic cells at 1 uM measured after 72 hrs by Annexin V-FITC/propidium iodide staining based flow cytometry (reference value: 0.78%); type: functional
MDA-MB-468 [14] = test: Induction of apoptosis in human MDA-MB-468 cells assessed as necrotic cells at 1 uM measured after 72 hrs by Annexin V-FITC/propidium iodide staining based flow cytometry (reference value: 0.13%); type: functional
A2780 [15] = test: cells; conditions: Homo sapiens, A2780, 168 h, read-out: pIC50 (converted)
Ramos [16] = test: cells; conditions: Homo sapiens, 168 h, read-out: pIC50 (converted)
[17] = biological target: Poly [ADP-ribose] polymerase 1 (Homo sapiens, UniProt P09874); test: Inhibition of recombinant human PARP1 using histone as substrate after 1 hr in presence of biotinylated NAD+ by ELISA
HCT-116 [18] = test: Potency index, ratio of BKM120 IC50 to test compound IC50 for antiproliferative activity against human HCT116 cells; type: functional
HCC1937 [19] = test: Potency index, ratio of BKM120 IC50 to test compound IC50 for antiproliferative activity against human HCC1937 cells; type: functional
MDA-MB-468 [20] = test: Induction of apoptosis in human MDA-MB-468 cells assessed as increase in cleaved PARP level at 1 uM […] by Western blot analysis; type: functional, cell-based
MDA-MB-468 [21] = test: Antitumor activity against human MDA-MB-468 cells xenografted in BALB/c mouse assessed as tumor growth inhibition at 50 mg/kg, ip administered every 2 days for 34 days and measured at 2 days interval during compound dosing relative to control; type: functional; conditions: MDA-MB-468, ip, read-out: TGI
[22] = biological target: Poly [ADP-ribose] polymerase 2 (Homo sapiens, UniProt Q9UGN5); test: Inhibition of recombinant human PARP2 using histone as substrate after 1 hr in presence of biotinylated NAD+ by ELISA
Poly [ADP-ribose] polymerase 2, sequence (Q9UGN5 whole entry): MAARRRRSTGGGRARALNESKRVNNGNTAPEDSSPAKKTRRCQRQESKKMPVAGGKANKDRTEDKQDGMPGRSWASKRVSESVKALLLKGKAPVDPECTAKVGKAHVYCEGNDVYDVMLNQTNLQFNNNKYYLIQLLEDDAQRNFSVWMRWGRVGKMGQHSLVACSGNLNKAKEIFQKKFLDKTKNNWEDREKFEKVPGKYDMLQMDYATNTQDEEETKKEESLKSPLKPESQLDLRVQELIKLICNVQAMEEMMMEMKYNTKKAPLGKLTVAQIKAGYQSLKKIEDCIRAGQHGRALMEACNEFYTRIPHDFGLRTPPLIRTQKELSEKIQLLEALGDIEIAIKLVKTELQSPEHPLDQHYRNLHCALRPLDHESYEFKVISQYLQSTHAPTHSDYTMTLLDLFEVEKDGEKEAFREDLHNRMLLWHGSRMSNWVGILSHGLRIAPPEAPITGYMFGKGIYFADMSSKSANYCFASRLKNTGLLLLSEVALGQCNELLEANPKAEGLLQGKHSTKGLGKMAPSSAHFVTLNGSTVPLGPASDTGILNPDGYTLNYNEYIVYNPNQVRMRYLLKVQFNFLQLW

Poly [ADP-ribose] polymerase 1, sequence (P09874 whole entry): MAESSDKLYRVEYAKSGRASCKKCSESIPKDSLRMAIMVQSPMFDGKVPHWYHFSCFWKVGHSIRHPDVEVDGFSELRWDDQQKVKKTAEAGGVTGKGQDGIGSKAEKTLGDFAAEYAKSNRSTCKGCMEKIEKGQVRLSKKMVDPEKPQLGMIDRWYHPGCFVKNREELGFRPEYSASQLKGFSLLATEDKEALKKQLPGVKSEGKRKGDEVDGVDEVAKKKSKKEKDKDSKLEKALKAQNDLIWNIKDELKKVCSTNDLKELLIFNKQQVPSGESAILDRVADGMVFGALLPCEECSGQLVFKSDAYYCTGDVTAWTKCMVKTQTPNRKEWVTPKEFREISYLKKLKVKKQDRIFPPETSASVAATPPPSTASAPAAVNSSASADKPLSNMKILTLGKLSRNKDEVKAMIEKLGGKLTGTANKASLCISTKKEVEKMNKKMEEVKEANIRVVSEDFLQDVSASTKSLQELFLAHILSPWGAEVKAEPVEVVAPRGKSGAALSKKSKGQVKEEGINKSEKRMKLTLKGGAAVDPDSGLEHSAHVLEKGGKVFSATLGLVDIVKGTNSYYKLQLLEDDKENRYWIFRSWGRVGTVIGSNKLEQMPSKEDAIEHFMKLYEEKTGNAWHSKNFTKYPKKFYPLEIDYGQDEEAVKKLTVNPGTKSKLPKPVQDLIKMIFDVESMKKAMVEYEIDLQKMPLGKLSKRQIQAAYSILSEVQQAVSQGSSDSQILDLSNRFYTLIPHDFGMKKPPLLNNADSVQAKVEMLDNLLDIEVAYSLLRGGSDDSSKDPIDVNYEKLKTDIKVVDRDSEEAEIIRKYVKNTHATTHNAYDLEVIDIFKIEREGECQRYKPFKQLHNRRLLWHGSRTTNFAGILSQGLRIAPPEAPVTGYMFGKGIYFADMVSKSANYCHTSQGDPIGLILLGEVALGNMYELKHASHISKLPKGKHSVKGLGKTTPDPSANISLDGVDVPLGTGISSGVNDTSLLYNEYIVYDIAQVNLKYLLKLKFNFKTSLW

Row | Structure (SMILES) | IC50 (HCT-116 [1]) [nM] | IC50 (HCC1937 [2]) [nM] | IC50 (MDA-MB-231) [nM] | IC50 (MDA-MB-468 [3]) [nM] | IC50 (BXPC-3) [nM] | IC50 (A2780 [4]) [nM] | IC50 (Jurkat) [nM] | IC50 (DU-145) [nM] | IC50 (A549) [nM] | IC50 (CAKI-1) [nM] | IC50 (Ramos [5]) [nM] | IC50 (SW-620) [nM] | inhibition (MDA-MB-468 [6]) | inhibition (MDA-MB-468 [7]) | inhibition (MDA-MB-468 [8]) | Activity (MDA-MB-468 [10]) | viability at 1 µM (MDA-MB-468 [11]) [%] | Activity (MDA-MB-468 [12]) [%] | Activity (MDA-MB-468 [13]) [%] | Activity (MDA-MB-468 [14]) [%] | further results
1 | Nc1cc(C(F)(F)F)c(-c2cc(N3CCOCC3)nc(N3CCOCC3)n2)cn1 [BUPARLISIB] | 3630 | 6310 | 6030 | 3980 | 4070 | 417 | 1410 | 3800 | 1700 | 2750 | 3630 | 5130 | Active | Active | Active | Active | 91.9 | 6.13 | 1.82 | 0.16 | inhibition (MDA-MB-468 [9]): Active; IC50 (A2780 [15]): 347 nM; IC50 (Ramos [16]): 1170 nM
2 | Nc1cc(C(F)(F)F)c(-c2nc3c(c(N4CCOCC4)n2)CCN(C(=O)c2cc(Cc4n[nH]c(=O)c5ccccc45)ccc2F)C3)cn1 | 871 | 1050 | 1000 | 977 | 1070 | 398 | 933 | 891 | 537 | 955 | 1070 | 2820 | Active | Active | Active | Active | 55.7 | 21.9 | 21 | 1.44 | IC50 [17]: 6.03 nM; Ratio IC50 (HCT-116 [18]): >=4; Ratio IC50 (HCC1937 [19]): >=4; Activity (MDA-MB-468 [20]): Active; inhibition in vivo at 50 mg/kg (MDA-MB-468 [21]): 73.4%; IC50 [22]: 3.63 nM
